# Test results taken from ChEMBL document CHEMBL3393041, “Denhaminols A-H, dihydro-β-agarofurans from the endemic Australian rainforest plant Denhamia celastroides” (J Nat Prod, 2015).
# Active and inactive are the calls of the source. No cut-off for these calls is given here.
# Experiments:
# Assay type in all cases: functional, cell-based
# LNCaP [1] = experiment: Reduction in phosphatidylcholine content in human LNCAP cells at 10 uM after 72 hrs by nile red staining based fluorescence microscopy
# How it was run: (§1)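 LNCaP cells were seeded at 3000/well on poly-L-ornithine-coated plates in phenol-red-free RPMI-1640 with 5% FBS for 48 h, then treated for 72 h. Cells were fixed in 4% paraformaldehyde for 20 min on ice and stained 20 min at RT in PBS with 1.0 μg/mL DAPI and 0.25 μg/mL Nile Red. Mean fluorescence was measured for neutral lipids (Cy3) and phospholipids (Cy5) in ~300 cells at 10×. Analysis used one-way ANOVA with Dunnett's test. DMSO was the negative control and TOFA the positive control. Duplicate points; three independent experiments.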
# LNCaP [2] = experiment: Reduction in phosphatidylserine content in human LNCAP cells at 10 uM after 72 hrs by nile red staining based fluorescence microscopy; how it was run: as §1
# LNCaP [3] = experiment: Reduction in phosphatidylethanolamine content in human LNCAP cells at 10 uM after 72 hrs by nile red staining based fluorescence microscopy; how it was run: as §1
# LNCaP [4] = experiment: Reduction in sterol content in human LNCAP cells at 10 uM after 72 hrs by nile red staining based fluorescence microscopy; how it was run: as §1
# LNCaP [5] = experiment: Reduction in fatty acid content in human LNCAP cells at 10 uM after 72 hrs by nile red staining based fluorescence microscopy; how it was run: as §1
# LNCaP [6] = experiment: Reduction in triglyceride content in human LNCAP cells at 10 uM after 72 hrs by nile red staining based fluorescence microscopy; how it was run: as §1
# LNCaP [7] = experiment: Growth inhibition of human LNCAP cells after 72 hrs by Alamar Blue assay
# How it was run: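 LNCaP cells in phenol-red-free RPMI-1640 with 5% FBS were seeded 4000/well for 24 h, then treated with compounds diluted from DMSO into medium (DMSO ≤0.4%). Metabolic activity was read by AlamarBlue endpoint after 72 h. IC50 was calculated at 72 h. DMSO served as negative control and doxorubicin as positive control. Triplicate points; three independent experiments.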
# LNCaP [8] = experiment: Reduction in phosphatidylcholine content in human LNCAP cells at 25 uM after 72 hrs by nile red staining based fluorescence microscopy; how it was run: as §1
# LNCaP [9] = experiment: Antiproliferative activity against human LNCAP cells assessed as enlargement, granulation and cell burst measured every 2 hrs for 96 hrs by live-cell imaging method
# How it was run: (§2)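 LNCaP cells (ATCC) grown in phenol-red-free RPMI-1640 with 5% FBS at 37 °C, 5% CO2, kept in log phase. Cells seeded 4000/well for 24 h, then treated with compounds in DMSO diluted in medium (DMSO ≤0.4%). Plates imaged every 2 h for 96 h by IncuCyte live-cell imaging; growth read as confluence; morphology recorded from the images. DMSO as vehicle control.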
# LNCaP [10] = experiment: Antiproliferative activity against human LNCAP cells assessed as enlargement, granulation and cell burst at 10 to 100 uM by live-cell imaging method; settings: TDE = time-dependent effect; how it was run: as §2
# LNCaP [11] = experiment: Antiproliferative activity against human LNCAP cells assessed as change in cell morphology at 10 to 100 uM measured up to 96 hrs by live-cell imaging method; how it was run: as §2
# LNCaP [12] = experiment: Reduction in phosphatidylserine content in human LNCAP cells at 25 uM after 72 hrs by nile red staining based fluorescence microscopy; how it was run: as §1
# LNCaP [13] = experiment: Reduction in phosphatidylethanolamine content in human LNCAP cells at 25 uM after 72 hrs by nile red staining based fluorescence microscopy; how it was run: as §1
# LNCaP [14] = experiment: Reduction in triglyceride content in human LNCAP cells at 60 uM after 72 hrs by nile red staining based fluorescence microscopy; how it was run: as §1
# LNCaP [15] = experiment: Reduction in phosphatidylethanolamine content in human LNCAP cells at 60 uM after 72 hrs by nile red staining based fluorescence microscopy; how it was run: as §1
# LNCaP [16] = experiment: Reduction in phosphatidylserine content in human LNCAP cells at 60 uM after 72 hrs by nile red staining based fluorescence microscopy; how it was run: as §1
# LNCaP [17] = experiment: Reduction in sterol content in human LNCAP cells at 60 uM after 72 hrs by nile red staining based fluorescence microscopy; how it was run: as §1
# LNCaP [18] = experiment: Reduction in phosphatidylcholine content in human LNCAP cells at 60 uM after 72 hrs by nile red staining based fluorescence microscopy; how it was run: as §1
# LNCaP [19] = experiment: Reduction in fatty acid content in human LNCAP cells at 60 uM after 72 hrs by nile red staining based fluorescence microscopy; how it was run: as §1
compound,measurement,setting,value
CCCCCCCCCCCCCCOc1ccc(C(=O)O)o1,Activity,LNCaP [1],Active
same,Activity,LNCaP [2],Active
same,Activity,LNCaP [3],Active
same,Activity,LNCaP [4],Active
same,Activity,LNCaP [5],Active
same,Activity,LNCaP [6],Active
CC(=O)OCC(=O)O[C@H]1CC[C@](C)(O)[C@]23OC(C)(COC(=O)c4ccccc4)[C@H]([C@H](O)[C@H](OC(=O)/C=C/c4ccccc4)[C@]12C)[C@H]3OC(C)=O (stereo partly specified),IC50,LNCaP [7],> 10 µM
CC(=O)OC[C@@]12[C@@H](OC(C)=O)CC[C@](C)(O)[C@]13OC(C)(C)[C@H]([C@H](O)[C@@H]2OC(=O)/C=C/c1ccccc1)[C@H]3OC(C)=O,IC50,LNCaP [7],> 10 µM
CC(=O)OC[C@@]12[C@@H](OC(C)=O)CC[C@](C)(O)[C@]13OC(C)(COC(=O)c1ccccc1)[C@H](C[C@@H]2OC(=O)/C=C/c1ccccc1)[C@H]3OC(C)=O (stereo partly specified),IC50,LNCaP [7],> 10 µM
CC(=O)OC[C@@]12[C@@H](OC(C)=O)CC[C@](C)(O)[C@]13OC(C)(COC(=O)c1ccccc1)[C@H](C[C@@H]2OC(=O)/C=C/c1ccccc1)[C@H]3O (stereo partly specified),IC50,LNCaP [7],> 10 µM
CC(=O)OC[C@@]12[C@@H](OC(C)=O)CC[C@](C)(O)[C@]13OC(C)(C)[C@H](C[C@@H]2OC(=O)/C=C/c1ccccc1)[C@H]3O,IC50,LNCaP [7],> 10 µM
C/C=C(\C)C(=O)OCC1(C)O[C@]23[C@H](OC(C)=O)[C@H]1C[C@H](OC(=O)/C=C/c1ccccc1)[C@]2(COC(C)=O)[C@@H](OC(=O)COC(C)=O)CC[C@]3(C)O (stereo partly specified),IC50,LNCaP [7],> 10 µM
C/C=C(\C)C(=O)OCC1(C)O[C@]23[C@H](OC(C)=O)[C@H]1[C@H](O)[C@H](OC(=O)/C=C/c1ccccc1)[C@]2(C)[C@@H](OC(=O)COC(C)=O)CC[C@]3(C)O (stereo partly specified),Activity,LNCaP [8],Active
same,Activity,LNCaP [9],Dose-dependent effect
same,IC50,LNCaP [7],> 10 µM
same,Activity,LNCaP [10],tde
same,Activity,LNCaP [11],Active
same,Activity,LNCaP [12],Active
same,Activity,LNCaP [13],Active
CC(=O)OC[C@@]12[C@@H](OC(C)=O)CC[C@](C)(O)[C@]13OC(C)(C)[C@H](C[C@@H]2OC(=O)/C=C/c1ccccc1)[C@H]3OC(C)=O,Activity,LNCaP [14],Active
same,Activity,LNCaP [15],Active
same,IC50,LNCaP [7],> 10 µM
same,Activity,LNCaP [16],Active
same,Activity,LNCaP [17],Active
same,Activity,LNCaP [18],Active
same,Activity,LNCaP [19],Active
